# Measurements reported in publication PMC5866228 (Journal of natural products, 2018).
# “And” between values parts separate entries of the source, which are not always exact repeats. Identical values can stand only once. “Also recorded” adds a separate entry of the source.
# How the values were obtained:
# [1] = target: T1, purified porcine brain tubulin (Sus scrofa, UniProt P02554); settings: cited from earlier work
# [2] = test system: HeLa cervical cancer cell line; settings: cited from earlier work
# [3] = test system: NCI/ADR-RES drug-resistant xenograft; settings: systemic administration; no reference given; cited from earlier work
# [4] = aqueous conditions; cited from earlier work
# [5] = target: T1, purified porcine brain tubulin; assay: Tubulin polymerization, turbidimetric at 340 nm; assay type: biochemical; settings: 5 μM compound, tubulin 2 mg/mL, 37°C
# In short: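 Test compound at 5 μM, a reference taccalonolide at 5−20 μM, or vehicle (1% EtOH). Samples were prepared on ice, then warmed to 37 °C to start polymerization. Rate and extent were followed turbidimetrically at 340 nm.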
# [6] = Initial dose tolerance; assay type: in vivo, mice; settings: systemic (ip), drug-sensitive or -resistant xenograft models
# [7] = test system: NCI/ADR-RES drug-resistant xenograft; assay type: in vivo; settings: for days with statistically significant effects vs paclitaxel-treated tumors / tumor growth following the first drug administration on day 0: intratumoral; for first day of statistically significant difference vs vehicle-treated tumors: intratumoral 20 μg on days 0, 3, 6, 10, 14, two-way ANOVA, Tukey; for persistence of antitumor efficacy after the final dose: intratumoral injection, paclitaxel-resistant tumor; for tumor growth following the first drug administration on day 0: 20 μg 21 or 26, 40 μg paclitaxel
# [8] = plasma / in vivo; cited from earlier work
# [9] = compared to 3; cited from earlier work
# [10] = Hydrolytic stability in aqueous solution; assay type: physicochemical; settings: 10 mg in 1:1 EtOH-PBS, 36 h, room temperature
# In short: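 Test compound stirred in 1× PBS–EtOH; the mixture was then vacuum-dried and extracted with CH3CN. The hydrolysis product was isolated by semipreparative C18 HPLC eluted with 60−100% CH3CN/H2O containing 0.1% formic acid. Isolated yield was the read-out.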
# T1 sequence (P02554 whole entry): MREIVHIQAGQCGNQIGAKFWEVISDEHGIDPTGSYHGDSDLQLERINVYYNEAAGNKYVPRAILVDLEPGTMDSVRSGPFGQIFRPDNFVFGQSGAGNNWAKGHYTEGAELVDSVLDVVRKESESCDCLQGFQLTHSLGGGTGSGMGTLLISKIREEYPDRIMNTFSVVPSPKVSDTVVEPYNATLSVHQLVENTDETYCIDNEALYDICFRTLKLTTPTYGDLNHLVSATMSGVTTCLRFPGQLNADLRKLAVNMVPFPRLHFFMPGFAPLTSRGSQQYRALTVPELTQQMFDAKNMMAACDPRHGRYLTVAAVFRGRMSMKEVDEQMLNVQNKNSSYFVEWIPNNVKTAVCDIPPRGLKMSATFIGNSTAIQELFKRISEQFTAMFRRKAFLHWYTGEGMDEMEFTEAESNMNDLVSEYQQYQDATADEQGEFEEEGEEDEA
# T1 sequence (P02550 whole entry partner): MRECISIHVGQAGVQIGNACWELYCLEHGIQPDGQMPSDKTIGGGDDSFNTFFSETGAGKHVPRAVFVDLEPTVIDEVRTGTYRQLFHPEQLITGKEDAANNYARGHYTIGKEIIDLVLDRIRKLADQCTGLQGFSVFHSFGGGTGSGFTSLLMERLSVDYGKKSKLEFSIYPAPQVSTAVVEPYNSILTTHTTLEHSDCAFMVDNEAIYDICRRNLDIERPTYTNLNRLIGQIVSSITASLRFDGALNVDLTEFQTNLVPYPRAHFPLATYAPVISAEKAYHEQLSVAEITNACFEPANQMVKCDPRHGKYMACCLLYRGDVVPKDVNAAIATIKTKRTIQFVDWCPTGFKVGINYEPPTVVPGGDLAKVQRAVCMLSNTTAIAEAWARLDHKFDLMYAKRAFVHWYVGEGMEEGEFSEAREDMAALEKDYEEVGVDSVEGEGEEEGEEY
structure (smiles),measurement,setting,value
"CC(=O)O[C@@H]1[C@H]2[C@H]3[C@H]([C@H](OC(C)=O)[C@H](OC(C)=O)[C@]2(C)[C@H]2[C@H](C)[C@H]4O[C@]45OC(=O)[C@@](C)(O)[C@]5(C)[C@H]12)[C@]1(C)[C@H](C[C@@H]2O[C@@H]2[C@@H]1OC(C)=O)C(=O)[C@@H]3O [Compound 3, taccalonolide AF]",effect on polymerization of purified tubulin,[1],directly stimulates the polymerization of purified tubulin
same,potency relative to 1,[2],over 200 fold
same,efficacy in the taxane-resistant model,[3],has efficacy in this taxane-resistant model with systemic administration
same,hydrolysis of C-15 acetoxy group,[4],readily hydrolyzed to generate 4 under aqueous conditions
CC(=O)O[C@H]1[C@H]2[C@H]([C@@H]3[C@@H](O)[C@@H]4[C@H]([C@H](C)[C@H]5O[C@]56OC(=O)[C@@](C)(O)[C@]46C)[C@@]3(C)[C@H]1OC(C)=O)[C@@H](OC(=O)C(C)(C)C)C(=O)[C@H]1C[C@@H]3O[C@@H]3[C@H](OC(C)=O)[C@]21C [Compound 27],extent of tubulin polymerization compared with 4,[5],comparable levels of tubulin polymerization compared to an equivalent concentration of 4
CC(=O)O[C@H]1[C@H]2[C@H]([C@@H]3[C@@H](OC(=O)C(C)C)[C@@H]4[C@H]([C@H](C)[C@H]5O[C@]56OC(=O)[C@@](C)(O)[C@]46C)[C@@]3(C)[C@H]1OC(C)=O)[C@@H](O)C(=O)[C@H]1C[C@@H]3O[C@@H]3[C@H](OC(C)=O)[C@]21C [Compound 20],antitumor effects during MTD evaluations,[6],lack of observable antitumor effects
same,extent of tubulin polymerization compared with 4,[5],comparable levels of tubulin polymerization compared to an equivalent concentration of 4
CC(=O)O[C@H]1[C@H]2[C@H]([C@@H]3[C@@H](O)[C@@H]4[C@H]([C@H](C)[C@H]5O[C@]56OC(=O)[C@@](C)(O)[C@]46C)[C@@]3(C)[C@H]1OC(C)=O)[C@@H](OC(=O)CC(C)C)C(=O)[C@H]1C[C@@H]3O[C@@H]3[C@H](OC(C)=O)[C@]21C [Compound 26],antitumor effects during MTD evaluations,[6],lack of observable antitumor effects
same,extent of tubulin polymerization compared with 4,[5],greater extent of tubulin polymerization than equivalent concentrations of 4
same,growth of tumors with smaller initial volumes (130 – 233 mm^3),"[7]; four tumors, intratumoral 20 μg",did not increase in size even by day 54
same,days with statistically significant effects vs paclitaxel-treated tumors,[7],12 to 14 days
same,first day of statistically significant difference vs vehicle-treated tumors,[7],12 days
same,persistence of antitumor efficacy after the final dose,[7],at least 30 days
same,tumor growth following the first drug administration on day 0,[7],abruptly slowed
CC(=O)O[C@H]1[C@H]2[C@H]([C@@H]3[C@@H](OC(=O)CC(C)C)[C@@H]4[C@H]([C@H](C)[C@H]5O[C@]56OC(=O)[C@@](C)(O)[C@]46C)[C@@]3(C)[C@H]1OC(C)=O)[C@@H](O)C(=O)[C@H]1C[C@@H]3O[C@@H]3[C@H](OC(C)=O)[C@]21C [Compound 21],antitumor effects during MTD evaluations,[6],lack of observable antitumor effects
same,extent of tubulin polymerization compared with 4,[5],greater extent of tubulin polymerization than equivalent concentrations of 4
same,"first day on which a tumor reached 1,500 mm^3","[7]; 31 days after the final dose, intratumoral 20 μg",45 days
same,days with statistically significant effects vs paclitaxel-treated tumors,[7],12 to 14 days
same,first day of statistically significant difference vs vehicle-treated tumors,[7],10 days
same,persistence of antitumor efficacy after the final dose,[7],at least 30 days
same,tumor growth following the first drug administration on day 0,[7],abruptly slowed
"CC(=O)O[C@H]1C(=O)[C@@]2(C)[C@H]([C@H](OC(=O)c3ccccc3)[C@]3(O)C[C@H](OC(=O)[C@H](O)[C@@H](NC(=O)c4ccccc4)c4ccccc4)C(C)=C1C3(C)C)[C@]1(OC(C)=O)CO[C@@H]1C[C@@H]2O [paclitaxel, reference compound]",tumor growth rate compared with vehicle up to day 14,[7]; intratumoral 40 μg,not different statistically
same,tumor growth following the first drug administration on day 0,[7],unaffected
CC(=O)O[C@H]1[C@H]2[C@H]([C@@H]3[C@@H](OC(=O)C4CC4)[C@@H]4[C@H]([C@H](C)[C@H]5O[C@]56OC(=O)[C@@](C)(O)[C@]46C)[C@@]3(C)[C@H]1OC(C)=O)[C@@H](O)C(=O)[C@H]1C[C@@H]3O[C@@H]3[C@H](OC(C)=O)[C@]21C [Compound 19],antitumor effects during MTD evaluations,[6],lack of observable antitumor effects
same,extent of tubulin polymerization compared with 4,[5],comparable levels of tubulin polymerization compared to an equivalent concentration of 4
"CC(=O)O[C@H]1[C@H]2[C@H]([C@@H]3[C@@H](O)[C@@H]4[C@H]([C@H](C)[C@H]5O[C@]56OC(=O)[C@@](C)(O)[C@]46C)[C@@]3(C)[C@H]1OC(C)=O)[C@@H](O)C(=O)[C@H]1C[C@@H]3O[C@@H]3[C@H](OC(C)=O)[C@]21C [Compound 4, taccalonolide AJ]",half-life,[8],lower in vivo half-life; also recorded: shorter plasma half-life
same,microsomal clearance,[9],higher microsomal clearance; also recorded: increased rate of microsomal clearance as compared to 3
CC(=O)O[C@H]1[C@H]2[C@H]([C@@H]3[C@@H](OC(=O)c4ccc5c(c4)C(=O)c4ccccc4C5=O)[C@@H]4[C@H]([C@H](C)[C@H]5O[C@]56OC(=O)[C@@](C)(O)[C@]46C)[C@@]3(C)[C@H]1OC(C)=O)[C@@H](O)C(=O)[C@H]1C[C@@H]3O[C@@H]3[C@H](OC(C)=O)[C@]21C [Compound 24],"hydrolysis to 4, yield",[10],67.4% and 67%
CC(=O)O[C@H]1[C@H]2[C@H]([C@@H]3[C@@H](OC(=O)C(C)(C)C)[C@@H]4[C@H]([C@H](C)[C@H]5O[C@]56OC(=O)[C@@](C)(O)[C@]46C)[C@@]3(C)[C@H]1OC(C)=O)[C@@H](O)C(=O)[C@H]1C[C@@H]3O[C@@H]3[C@H](OC(C)=O)[C@]21C [Compound 22],antitumor effects during MTD evaluations,[6],lack of observable antitumor effects
